Values after ≈ are worked out from the molar mass of the structure shown.
How the values were obtained:
Topoisomerase IV = Topoisomerase IV (Staphylococcus aureus, UniProt P0C1S7+P0C1U9); experiment: Inhibition of Staphylococcus aureus DNA topoisomerase 4; type: protein-complex assay
[1] = (§1) Apparent permeability across basolateral to apical side in MDCK cells; type: ADME, cell-based, Canis lupus familiaris; conditions: dog
Summary of the method: (§2)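 Papp measured in wild-type MDCK cells in both apical-to-basolateral and basolateral-to-apical directions; values expressed in units of 1 × 10–6 cm/sec.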

Plasma [2] = experiment: Drug uptake in monkey plasma at 30 mg/kg, po by LC-MS/MS analysis; type: ADME, organism-based, Macaca mulatta; conditions: rhesus monkey, in vivo
Summary of the method: (§3)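 Prodrug given orally to rat and dog at 3 mg/kg and to monkey at 30 mg/kg. Plasma parent exposure measured, with oral dosing of the parent at the same nominal dose as comparator.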

Streptococcus pneumoniae = experiment: Antibacterial activity against Streptococcus pneumoniae ATCC 10015; type: functional
Staphylococcus aureus [3] = experiment: Antibacterial activity against methicillin/levofloxacin-resistant Staphylococcus aureus 156 in po dosed neutropenic CD1 mouse pneumonia model assessed as decrease in bacterial burden in lung administered as bid measured after 24 hrs; type: functional; conditions: for MIC: Staphylococcus aureus, 156, Lung
Summary of the method: (§4)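 Neutropenic female CD-1 mice, 6 per group, infected in the lung with the MRSA isolate. Oral dosing began 3 h after challenge at 7.5, 15 and 30 mg/kg BID. Lungs were taken after 24 h of treatment and bacterial burden counted as CFU. Early-control and vehicle-treated groups served as reference. The levofloxacin comparator was given TID subcutaneously.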

Plasma [4] = experiment: Drug uptake in dog plasma at 3 mg/kg, po by LC-MS/MS analysis; type: ADME, organism-based, Canis lupus familiaris; conditions: in vivo; summary of the method: as §3
Enterococcus faecium = experiment: Antibacterial activity against Enterococcus faecium ATCC 49624; type: functional
Plasma [5] = experiment: Drug uptake in dog plasma at 1 mg/kg, iv measured at 4 hrs by LC-MS/MS analysis; type: ADME, organism-based, Canis lupus familiaris; conditions: in vivo
Summary of the method: (§5)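 Single IV dose, 1 mg/kg nominal, given to rat, dog and monkey. Plasma sampled over time for both prodrug and parent, with the parent exposure expressed as AUC. Dosing the parent itself IV at the same nominal dose served as the comparator.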

[6] = (§6) Apparent permeability across apical to basolateral side in MDCK cells; type: ADME, cell-based, Canis lupus familiaris; conditions: dog; summary of the method: as §2
Enterococcus faecalis = experiment: Antibacterial activity against Enterococcus faecalis ATCC 29212; type: functional
DNA gyrase = DNA gyrase (Staphylococcus aureus, UniProt P0A0K8+P20831); experiment: Inhibition of Staphylococcus aureus DNA gyrase; type: protein-complex assay
Plasma [7] = experiment: Drug uptake in rat plasma at 3 mg/kg, po by LC-MS/MS analysis; type: ADME, organism-based; conditions: in vivo; summary of the method: as §3
Staphylococcus aureus [8] = experiment: Antibacterial activity against Staphylococcus aureus ATCC 29213; type: functional
Plasma [9] = experiment: Drug uptake in rat plasma at 1 mg/kg, iv measured at 4 hrs by LC-MS/MS analysis; type: ADME, organism-based; conditions: in vivo; summary of the method: as §5
Plasma [10] = experiment: Drug uptake in monkey plasma at 1 mg/kg, iv measured at 4 hrs by LC-MS/MS analysis; type: ADME, organism-based, Macaca mulatta; conditions: rhesus monkey, in vivo; summary of the method: as §5
Staphylococcus aureus [11] = experiment: Antibacterial activity against methicillin-resistant Staphylococcus aureus 509 in po dosed neutropenic CD1 mouse pneumonia model assessed as decrease in bacterial burden in lung administered as bid measured after 24 hrs; type: functional; conditions: for MIC: Staphylococcus aureus, 509, Lung; summary of the method: as §4
Plasma [12] = experiment: Prodrug conversion in dog plasma assessed as formation of 1-ethyl-3-[6-fluoro-5-[2-(1-hydroxy-1-methyl-ethyl)pyrimidin-5-yl]-7-[(2R)-tetrahydrofuran-2-yl]-1H-benzimidazol-2-yl]urea at 3 mg/kg, po by LC-MS/MS analysis; type: ADME, organism-based, Canis lupus familiaris; conditions: in vivo; summary of the method: as §3
[13] = Prodrug conversion in monkey liver S9 fractions assessed as formation of 1-ethyl-3-[6-fluoro-5-[2-(1-hydroxy-1-methyl-ethyl)pyrimidin-5-yl]-7-[(2R)-tetrahydrofuran-2-yl]-1H-benzimidazol-2-yl]urea by Michaelis-Menten plot analysis; type: ADME, subcellular, Macaca mulatta, Liver S9 fraction; conditions: rhesus monkey
Summary of the method: (§7)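 Prodrug incubated across 1 to 1000 μM in liver and intestinal S9 fractions from rat, dog, monkey and human. Formation of the parent compound was followed to characterize conversion kinetics.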

MDCK [14] = experiment: as §1; type: ADME, cell-based, Canis lupus familiaris; conditions: dog; summary of the method: as §2
Liver [15] = experiment: Prodrug conversion in rat liver S9 fractions assessed as formation of 1-ethyl-3-[6-fluoro-5-[2-(1-hydroxy-1-methyl-ethyl)pyrimidin-5-yl]-7-[(2R)-tetrahydrofuran-2-yl]-1H-benzimidazol-2-yl]urea by Michaelis-Menten plot analysis; type: ADME, subcellular, Liver S9 fraction; summary of the method: as §7
[16] = Aqueous solubility of the compound at pH 7; type: physicochemical; conditions: buffer
Plasma [17] = experiment: Prodrug conversion in monkey plasma assessed as formation of 1-ethyl-3-[6-fluoro-5-[2-(1-hydroxy-1-methyl-ethyl)pyrimidin-5-yl]-7-[(2R)-tetrahydrofuran-2-yl]-1H-benzimidazol-2-yl]urea at 1 mg/kg, iv measured at 4 hrs by LC-MS/MS analysis; type: ADME, organism-based, Macaca mulatta; conditions: rhesus monkey, in vivo; summary of the method: as §5
Liver [18] = experiment: Prodrug conversion in dog liver S9 fractions assessed as formation of 1-ethyl-3-[6-fluoro-5-[2-(1-hydroxy-1-methyl-ethyl)pyrimidin-5-yl]-7-[(2R)-tetrahydrofuran-2-yl]-1H-benzimidazol-2-yl]urea by Michaelis-Menten plot analysis; type: ADME, subcellular, Canis lupus familiaris, Liver S9 fraction; summary of the method: as §7
Liver [19] = experiment: Prodrug conversion in human liver S9 fractions assessed as formation of 1-ethyl-3-[6-fluoro-5-[2-(1-hydroxy-1-methyl-ethyl)pyrimidin-5-yl]-7-[(2R)-tetrahydrofuran-2-yl]-1H-benzimidazol-2-yl]urea by Michaelis-Menten plot analysis; type: ADME, subcellular, Liver S9 fraction; summary of the method: as §7
Plasma [20] = experiment: Prodrug conversion in rat plasma assessed as formation of 1-ethyl-3-[6-fluoro-5-[2-(1-hydroxy-1-methyl-ethyl)pyrimidin-5-yl]-7-[(2R)-tetrahydrofuran-2-yl]-1H-benzimidazol-2-yl]urea at 3 mg/kg, po by LC-MS/MS analysis; type: ADME, organism-based; conditions: in vivo; summary of the method: as §3
Staphylococcus aureus [21] = experiment: Antibacterial activity against methicillin-resistant Staphylococcus aureus 509 in neutropenic CD1 mouse pneumonia model assessed as decrease in bacterial burden in lung at 30 mg/kg, po bid measured after 24 hrs; type: functional; summary of the method: as §4
MDCK [22] = experiment: as §6; type: ADME, cell-based, Canis lupus familiaris; conditions: dog; summary of the method: as §2
Plasma [23] = experiment: Prodrug conversion in rat plasma assessed as formation of 1-ethyl-3-[6-fluoro-5-[2-(1-hydroxy-1-methyl-ethyl)pyrimidin-5-yl]-7-[(2R)-tetrahydrofuran-2-yl]-1H-benzimidazol-2-yl]urea at 1 mg/kg, iv measured at 4 hrs by LC-MS/MS analysis; type: ADME, organism-based; conditions: in vivo; summary of the method: as §5
Intestine = experiment: Prodrug conversion in rat intestine S9 fractions assessed as formation of 1-ethyl-3-[6-fluoro-5-[2-(1-hydroxy-1-methyl-ethyl)pyrimidin-5-yl]-7-[(2R)-tetrahydrofuran-2-yl]-1H-benzimidazol-2-yl]urea by Michaelis-Menten plot analysis; type: ADME, tissue-based; summary of the method: as §7
[24] = Prodrug conversion in monkey intestine S9 fractions assessed as formation of 1-ethyl-3-[6-fluoro-5-[2-(1-hydroxy-1-methyl-ethyl)pyrimidin-5-yl]-7-[(2R)-tetrahydrofuran-2-yl]-1H-benzimidazol-2-yl]urea by Michaelis-Menten plot analysis; type: ADME, tissue-based, Macaca mulatta; conditions: rhesus monkey; summary of the method: as §7
Plasma [25] = experiment: Prodrug conversion in monkey plasma assessed as formation of 1-ethyl-3-[6-fluoro-5-[2-(1-hydroxy-1-methyl-ethyl)pyrimidin-5-yl]-7-[(2R)-tetrahydrofuran-2-yl]-1H-benzimidazol-2-yl]urea at 30 mg/kg, po by LC-MS/MS analysis; type: ADME, organism-based, Macaca mulatta; conditions: rhesus monkey, in vivo; summary of the method: as §3
Staphylococcus aureus [26] = experiment: Antibacterial activity against methicillin/levofloxacin-resistant Staphylococcus aureus 156 in neutropenic CD1 mouse pneumonia model assessed as decrease in bacterial burden in lung at 30 mg/kg, po bid measured after 24 hrs; type: functional; summary of the method: as §4
[27] = Prodrug conversion in dog intestine S9 fractions assessed as formation of 1-ethyl-3-[6-fluoro-5-[2-(1-hydroxy-1-methyl-ethyl)pyrimidin-5-yl]-7-[(2R)-tetrahydrofuran-2-yl]-1H-benzimidazol-2-yl]urea by Michaelis-Menten plot analysis; type: ADME, tissue-based, Canis lupus familiaris; summary of the method: as §7
Plasma [28] = experiment: Prodrug conversion in dog plasma assessed as formation of 1-ethyl-3-[6-fluoro-5-[2-(1-hydroxy-1-methyl-ethyl)pyrimidin-5-yl]-7-[(2R)-tetrahydrofuran-2-yl]-1H-benzimidazol-2-yl]urea at 1 mg/kg, iv measured at 4 hrs by LC-MS/MS analysis; type: ADME, organism-based, Canis lupus familiaris; conditions: in vivo; summary of the method: as §5
[29] = Prodrug conversion in human intestine S9 fractions assessed as formation of 1-ethyl-3-[6-fluoro-5-[2-(1-hydroxy-1-methyl-ethyl)pyrimidin-5-yl]-7-[(2R)-tetrahydrofuran-2-yl]-1H-benzimidazol-2-yl]urea by Michaelis-Menten plot analysis; type: ADME, tissue-based; summary of the method: as §7

Topoisomerase IV, sequence (P0C1U9 whole entry): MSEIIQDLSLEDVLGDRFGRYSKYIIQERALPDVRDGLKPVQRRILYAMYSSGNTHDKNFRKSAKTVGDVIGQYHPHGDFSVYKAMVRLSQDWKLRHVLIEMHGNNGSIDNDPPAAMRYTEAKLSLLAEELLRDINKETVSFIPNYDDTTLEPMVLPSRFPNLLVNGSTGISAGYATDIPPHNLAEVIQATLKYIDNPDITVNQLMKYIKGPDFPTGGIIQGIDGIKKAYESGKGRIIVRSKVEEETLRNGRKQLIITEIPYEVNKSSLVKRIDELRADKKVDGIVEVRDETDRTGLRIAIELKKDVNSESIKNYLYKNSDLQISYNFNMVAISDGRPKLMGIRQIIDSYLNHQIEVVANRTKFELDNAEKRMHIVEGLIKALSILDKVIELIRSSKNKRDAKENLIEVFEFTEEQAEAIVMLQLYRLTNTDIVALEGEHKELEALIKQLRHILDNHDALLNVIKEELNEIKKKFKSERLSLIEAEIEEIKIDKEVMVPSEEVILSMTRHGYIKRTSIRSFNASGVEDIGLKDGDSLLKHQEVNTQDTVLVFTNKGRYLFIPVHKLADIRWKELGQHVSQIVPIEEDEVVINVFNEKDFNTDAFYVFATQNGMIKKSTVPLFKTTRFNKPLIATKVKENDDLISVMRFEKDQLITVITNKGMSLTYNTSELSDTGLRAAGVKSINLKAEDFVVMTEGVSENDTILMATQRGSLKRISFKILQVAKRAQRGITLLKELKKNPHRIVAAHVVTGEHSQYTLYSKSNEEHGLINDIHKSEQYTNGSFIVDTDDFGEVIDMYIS
Topoisomerase IV, sequence (P0C1S7 whole entry): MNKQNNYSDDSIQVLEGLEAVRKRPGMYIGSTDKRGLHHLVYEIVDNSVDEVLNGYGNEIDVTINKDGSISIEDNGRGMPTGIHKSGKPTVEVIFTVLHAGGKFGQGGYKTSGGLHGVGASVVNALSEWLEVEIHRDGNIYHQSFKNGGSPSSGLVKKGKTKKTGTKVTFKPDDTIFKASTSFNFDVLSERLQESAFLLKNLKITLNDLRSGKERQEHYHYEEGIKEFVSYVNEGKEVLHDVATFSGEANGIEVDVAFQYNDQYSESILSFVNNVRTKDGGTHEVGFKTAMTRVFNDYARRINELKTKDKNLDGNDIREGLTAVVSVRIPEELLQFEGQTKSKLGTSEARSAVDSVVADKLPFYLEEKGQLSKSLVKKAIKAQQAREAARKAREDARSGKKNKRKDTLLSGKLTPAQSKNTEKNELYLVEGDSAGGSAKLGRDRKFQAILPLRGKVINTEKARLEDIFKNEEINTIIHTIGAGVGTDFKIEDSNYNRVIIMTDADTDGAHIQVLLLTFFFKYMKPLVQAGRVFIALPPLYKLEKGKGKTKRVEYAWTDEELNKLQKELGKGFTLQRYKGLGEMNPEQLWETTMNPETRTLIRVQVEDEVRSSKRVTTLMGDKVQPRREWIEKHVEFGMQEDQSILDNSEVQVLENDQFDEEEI
DNA gyrase, sequence (P0A0K8 whole entry): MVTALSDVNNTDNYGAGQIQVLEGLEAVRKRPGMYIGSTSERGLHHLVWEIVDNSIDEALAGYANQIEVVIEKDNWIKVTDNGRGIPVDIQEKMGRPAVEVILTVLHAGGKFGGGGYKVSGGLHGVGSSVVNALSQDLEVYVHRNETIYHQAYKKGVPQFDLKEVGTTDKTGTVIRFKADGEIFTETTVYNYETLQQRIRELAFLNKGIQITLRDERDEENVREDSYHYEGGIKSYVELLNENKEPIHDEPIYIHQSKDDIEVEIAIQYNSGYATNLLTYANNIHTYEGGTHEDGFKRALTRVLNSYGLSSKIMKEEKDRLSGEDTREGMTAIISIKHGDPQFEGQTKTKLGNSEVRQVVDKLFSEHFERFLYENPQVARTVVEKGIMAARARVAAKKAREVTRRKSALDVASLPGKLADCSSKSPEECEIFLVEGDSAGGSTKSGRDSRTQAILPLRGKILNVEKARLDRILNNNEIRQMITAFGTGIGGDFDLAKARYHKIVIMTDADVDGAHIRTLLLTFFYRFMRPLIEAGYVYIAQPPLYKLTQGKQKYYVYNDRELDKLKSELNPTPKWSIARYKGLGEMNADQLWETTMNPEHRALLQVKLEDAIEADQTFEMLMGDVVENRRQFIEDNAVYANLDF
DNA gyrase, sequence (P20831 whole entry): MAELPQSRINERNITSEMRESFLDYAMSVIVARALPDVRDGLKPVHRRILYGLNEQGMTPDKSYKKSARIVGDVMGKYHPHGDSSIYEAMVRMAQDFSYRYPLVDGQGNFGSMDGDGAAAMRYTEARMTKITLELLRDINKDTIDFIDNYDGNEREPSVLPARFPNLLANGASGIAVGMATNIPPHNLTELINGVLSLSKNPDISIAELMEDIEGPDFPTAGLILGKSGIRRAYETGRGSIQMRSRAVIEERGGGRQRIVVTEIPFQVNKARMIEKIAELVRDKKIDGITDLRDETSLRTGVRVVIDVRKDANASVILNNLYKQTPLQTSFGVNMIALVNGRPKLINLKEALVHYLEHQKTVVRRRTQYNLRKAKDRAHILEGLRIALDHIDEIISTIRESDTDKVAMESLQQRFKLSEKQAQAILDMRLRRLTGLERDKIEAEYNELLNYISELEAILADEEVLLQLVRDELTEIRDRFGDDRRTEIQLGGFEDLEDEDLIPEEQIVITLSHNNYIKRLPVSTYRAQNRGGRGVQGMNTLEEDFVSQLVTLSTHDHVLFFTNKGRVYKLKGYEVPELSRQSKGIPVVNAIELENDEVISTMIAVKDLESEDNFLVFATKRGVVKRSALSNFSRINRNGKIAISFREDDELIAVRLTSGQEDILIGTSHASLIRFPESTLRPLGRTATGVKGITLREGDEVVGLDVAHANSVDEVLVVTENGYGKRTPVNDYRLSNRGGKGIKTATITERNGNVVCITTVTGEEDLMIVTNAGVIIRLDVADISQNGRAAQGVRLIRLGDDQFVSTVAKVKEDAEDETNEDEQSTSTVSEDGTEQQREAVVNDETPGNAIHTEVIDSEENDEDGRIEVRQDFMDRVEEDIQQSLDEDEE

## CCNC(=O)Nc1nc2cc(-c3cnc(C(C)(C)O)nc3)c(F)c([C@H]3CCCO3)c2[nH]1
Topoisomerase IV
  Ki: 12 nM
[1]
  Papp B→A: 16.3 ×10⁻⁶ cm/s
Plasma [2]
  Drug uptake: Active
Streptococcus pneumoniae
  MIC: ≤ 0.008 µg/mL
Staphylococcus aureus [3]
  MIC: 0.06 µg/mL (≈ 0.14 µM)
Plasma [4]
  Drug uptake: Active
Enterococcus faecium
  MIC: 0.063 µg/mL (≈ 0.147 µM)
Plasma [5]
  Drug uptake: Active
[6]
  Papp A→B: 9.5 ×10⁻⁶ cm/s
Enterococcus faecalis
  MIC: 0.016 µg/mL (≈ 0.0373 µM)
DNA gyrase
  Ki: < 9 nM
Plasma [7]
  Drug uptake: Active
Staphylococcus aureus [8]
  MIC: 0.016 µg/mL (≈ 0.0373 µM)
Plasma [9]
  Drug uptake: Active
Plasma [10]
  Drug uptake: Active
Staphylococcus aureus [11]
  MIC: 0.06 µg/mL (≈ 0.14 µM)

## C[C@H]1COc2c(N3CCN(C)CC3)c(F)cc3c(=O)c(C(=O)O)cn1c23.C[C@H]1COc2c(N3CCN(C)CC3)c(F)cc3c(=O)c(C(=O)O)cn1c23.O [LEVOFLOXACIN]
Staphylococcus aureus [3]
  MIC: 8 µg/mL
Staphylococcus aureus [11]
  MIC: 0.25 µg/mL

## CCNC(=O)Nc1nc2cc(-c3cnc(C(C)(C)OP(=O)(O)O)nc3)c(F)c([C@H]3CCCO3)c2[nH]1
Topoisomerase IV
  Ki: 30 nM
Plasma [12]
  Drug metabolism: metabolite_detected
[13]
  Km: 122 µM
  Vmax: 25.2 pmol/min/mg
MDCK [14]
  Papp: impermeable
Liver [15]
  Km: 49.8 µM
  Vmax: 45.5 pmol/min/mg
[16]
  solubility: 75 mg/mL (≈ 148000 µM)
Streptococcus pneumoniae
  MIC: 0.25 µg/mL (≈ 0.492 µM)
Staphylococcus aureus [3]
  Activity: Dose-dependent effect
Plasma [17]
  Drug metabolism: metabolite_detected
Enterococcus faecium
  MIC: 4 µg/mL (≈ 7.87 µM)
Liver [18]
  Km: 256 µM
  Vmax: 19.3 pmol/min/mg
Liver [19]
  Km: 137 µM
  Vmax: 45.8 pmol/min/mg
Plasma [20]
  Drug metabolism: metabolite_detected
Staphylococcus aureus [21]
  Activity: >3 deltalog10CFU
MDCK [22]
  Papp: impermeable
Enterococcus faecalis
  MIC: 1 µg/mL (≈ 1.97 µM)
Plasma [23]
  Drug metabolism: metabolite_detected
DNA gyrase
  Ki: < 9 nM
Intestine
  Km: 736 µM
  Vmax: 958 pmol/min/mg
[24]
  Km: 5180 µM
  Vmax: 1974 pmol/min/mg
Plasma [25]
  Drug metabolism: metabolite_detected
Staphylococcus aureus [8]
  MIC: 8 µg/mL (≈ 15.7 µM)
Staphylococcus aureus [26]
  Activity: >3 deltalog10CFU
[27]
  Km: 998 µM
  Vmax: 1162 pmol/min/mg
Plasma [28]
  Drug metabolism: metabolite_detected
[29]
  Vmax: > 1000 pmol/min/mg
Staphylococcus aureus [11]
  Activity: Dose-dependent effect

Reference: ChEMBL document CHEMBL3608279, “Discovery and Characterization of a Water-Soluble Prodrug of a Dual Inhibitor of Bacterial DNA Gyrase and Topoisomerase IV” (ACS Med Chem Lett, 2015)
